# Experiments:
# Rattus norvegicus [1] = test: Percentage of animals failing to emit 50 lever presses within 15 min in DOI trained rats at a compound dose of 8 mg/kg; type: functional
# Method in brief: (§1)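 Male Sprague–Dawley rats (200–220 g) in a two-lever, FR50 food-reinforced task. Rats were trained to discriminate saline from LSD tartrate (0.08 mg/kg), DOI HCl (0.4 mg/kg) or LY293284 (0.025 mg/kg) in 15-min sessions. %SDL is the share of rats making over 80% of presses on the drug lever. %D is the share failing to make 50 presses within 15 min. ED50 by Litchfield–Wilcoxon log-probit.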
# Rattus norvegicus [2] = test: Percentage of animals failing to emit 50 lever presses within 15 min in […] trained rats at a compound dose of 16 mg/kg; type: functional
# Method in brief: (§2)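 Two-lever drug discrimination in male Sprague–Dawley rats (200–220 g at start), trained against saline on LSD tartrate (0.08 mg/kg), DOI HCl (0.4 mg/kg) or LY293284 (0.025 mg/kg). FR50 food-pellet reinforcement, levers counterbalanced, 15-min sessions at 22–24 °C. %D is the share of tested rats not completing 50 lever presses within 15 min.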
# Rattus norvegicus [3] = test: Percentage of animals emitting >80% of lever presses in […] trained rats at a compound dose of 12.6 uM/Kg; type: functional; method in brief: as §1
# Rattus norvegicus [4] = test: Percentage of animals failing to emit 50 lever presses within 15 min in DOI trained rats at a compound dose of 2 mg/kg; type: functional; method in brief: as §1
# Rattus norvegicus [5] = test: Percentage of animals failing to emit 50 lever presses within 15 min in LSD trained rats at a compound dose of 4.0 mg/kg; type: functional; method in brief: as §2
# Rattus norvegicus [6] = test: Percentage of animals emitting >80% of lever presses in LSD trained rats at a compound dose of 3.16 uM/Kg; type: functional; method in brief: as §1
# [7] = biological target: T1, 5-hydroxytryptamine receptor 2C (Homo sapiens, UniProt P28335); test: Compound was tested for the displacement of [125I]DOI from cloned human 5-hydroxytryptamine 2C receptor
# T1 sequence (P28335 whole entry): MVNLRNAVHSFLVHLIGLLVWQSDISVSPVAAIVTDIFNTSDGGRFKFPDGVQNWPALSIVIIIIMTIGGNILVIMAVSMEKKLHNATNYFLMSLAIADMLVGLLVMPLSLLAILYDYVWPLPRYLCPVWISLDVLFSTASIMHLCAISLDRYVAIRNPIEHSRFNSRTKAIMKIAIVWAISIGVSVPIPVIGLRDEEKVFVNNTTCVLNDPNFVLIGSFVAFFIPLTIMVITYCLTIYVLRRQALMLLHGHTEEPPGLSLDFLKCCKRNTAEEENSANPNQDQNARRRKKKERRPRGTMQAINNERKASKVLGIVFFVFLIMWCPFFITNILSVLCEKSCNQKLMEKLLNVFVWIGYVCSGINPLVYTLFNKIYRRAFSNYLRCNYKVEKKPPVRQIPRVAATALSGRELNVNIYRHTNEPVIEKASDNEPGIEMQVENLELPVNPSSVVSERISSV
# Method in brief: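 Membranes from AV12 hamster fibroblasts stably expressing human 5-HT2A or 5-HT2C. [125I]DOI was about 0.07–0.15 nM final. Buffer was 50 mM Tris-HCl pH 7.4 with 10 μM pargyline, 9.75 mM MgCl2, 0.5 mM Na2-EDTA and 0.1% Na ascorbate. Incubation was 30 min at 37 °C with about 40 μg protein (2A) or 30 μg (2C). Nonspecific binding used 1 μM ketanserin (2A) or 10 μM mianserin (2C). Read by gamma counting; sigmoid nonlinear regression.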
smiles,measurement,setting,value
CN(C)CCc1c[nH]c2sccc12,D,Rattus norvegicus [1],12.5%
same,D,Rattus norvegicus [2],0%
same,SDL,Rattus norvegicus [3],67%
same,D,Rattus norvegicus [4],0%
same,D,Rattus norvegicus [5],0%
same,SDL,Rattus norvegicus [6],7.7%
same,Ki,[7],102 nM
